The species named for data set [1] is Homo sapiens. The experiment in a line: Selectivity index, ratio of IC50 for inhibition of HDAC1 (unknown origin) to IC50 for inhibition of HDAC6 (unknown origin). An outline of the steps:
(§1)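 Ratio of IC50 values, each from a Fluor de Lys fluorogenic HDAC assay run in duplicate.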

Data set [2] is described as follows: Cytotoxicity against human HS5 cells assessed as inhibition of cell growth incubated for 72 hrs by alamar blue assay. The format is toxicity, cell-based. An outline of the steps: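 Cells were grown in IMDM with 20% FBS and penicillin/streptomycin at 37 °C in 5% CO2. Drug-treated cells were incubated 72 h. Alamar blue (1 mM solution) was then added for 5–6 h, and fluorescence read at 530/590 nm.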
A general note: The colour change of resazurin is a common sign of viable cells or microbes.

The next data set has as its system RPMI-8226. The experiment in a line: cells. The format is functional, cell-based. The following applies: Homo sapiens, RPMI-8226, 72 h.
For data set [3], the species on record is Homo sapiens. Briefly: Selectivity index, ratio of IC50 for inhibition of HDAC8 (unknown origin) to IC50 for inhibition of HDAC6 (unknown origin). The essentials:
as §1

Another data set concerns U-266. The experiment in a line: cells. The data set is classed as functional, cell-based. The conditions noted are these: Homo sapiens, U-266, 72 h.
A further data set addresses T1, Histone deacetylase 8 (Homo sapiens, UniProt Q9BY41).
T1 sequence (Q9BY41 whole entry): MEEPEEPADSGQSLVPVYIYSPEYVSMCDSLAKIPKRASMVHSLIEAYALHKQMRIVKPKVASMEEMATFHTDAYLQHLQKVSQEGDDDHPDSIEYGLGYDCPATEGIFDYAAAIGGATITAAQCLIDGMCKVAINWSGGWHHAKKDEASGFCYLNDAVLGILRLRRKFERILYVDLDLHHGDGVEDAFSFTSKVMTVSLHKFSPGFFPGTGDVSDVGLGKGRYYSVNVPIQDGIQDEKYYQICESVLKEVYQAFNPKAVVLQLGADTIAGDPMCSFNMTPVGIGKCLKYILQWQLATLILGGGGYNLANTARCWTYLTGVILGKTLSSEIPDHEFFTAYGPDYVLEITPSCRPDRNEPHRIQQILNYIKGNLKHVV
The experiment in a line: (§2) Inhibition of HDAC8 (unknown origin) using Fluor de lys as substrate by fluorescence based analysis.

The next data set has as its target Histone deacetylase 1 (Homo sapiens, UniProt Q13547). The experiment in a line: Inhibition of HDAC1 (unknown origin) using Fluor de lys as substrate by fluorescence based analysis.
In data set [4] the target is T2, Protein deacetylase HDAC6 (Homo sapiens, UniProt Q9UBN7).
T2 sequence (Q9UBN7 whole entry): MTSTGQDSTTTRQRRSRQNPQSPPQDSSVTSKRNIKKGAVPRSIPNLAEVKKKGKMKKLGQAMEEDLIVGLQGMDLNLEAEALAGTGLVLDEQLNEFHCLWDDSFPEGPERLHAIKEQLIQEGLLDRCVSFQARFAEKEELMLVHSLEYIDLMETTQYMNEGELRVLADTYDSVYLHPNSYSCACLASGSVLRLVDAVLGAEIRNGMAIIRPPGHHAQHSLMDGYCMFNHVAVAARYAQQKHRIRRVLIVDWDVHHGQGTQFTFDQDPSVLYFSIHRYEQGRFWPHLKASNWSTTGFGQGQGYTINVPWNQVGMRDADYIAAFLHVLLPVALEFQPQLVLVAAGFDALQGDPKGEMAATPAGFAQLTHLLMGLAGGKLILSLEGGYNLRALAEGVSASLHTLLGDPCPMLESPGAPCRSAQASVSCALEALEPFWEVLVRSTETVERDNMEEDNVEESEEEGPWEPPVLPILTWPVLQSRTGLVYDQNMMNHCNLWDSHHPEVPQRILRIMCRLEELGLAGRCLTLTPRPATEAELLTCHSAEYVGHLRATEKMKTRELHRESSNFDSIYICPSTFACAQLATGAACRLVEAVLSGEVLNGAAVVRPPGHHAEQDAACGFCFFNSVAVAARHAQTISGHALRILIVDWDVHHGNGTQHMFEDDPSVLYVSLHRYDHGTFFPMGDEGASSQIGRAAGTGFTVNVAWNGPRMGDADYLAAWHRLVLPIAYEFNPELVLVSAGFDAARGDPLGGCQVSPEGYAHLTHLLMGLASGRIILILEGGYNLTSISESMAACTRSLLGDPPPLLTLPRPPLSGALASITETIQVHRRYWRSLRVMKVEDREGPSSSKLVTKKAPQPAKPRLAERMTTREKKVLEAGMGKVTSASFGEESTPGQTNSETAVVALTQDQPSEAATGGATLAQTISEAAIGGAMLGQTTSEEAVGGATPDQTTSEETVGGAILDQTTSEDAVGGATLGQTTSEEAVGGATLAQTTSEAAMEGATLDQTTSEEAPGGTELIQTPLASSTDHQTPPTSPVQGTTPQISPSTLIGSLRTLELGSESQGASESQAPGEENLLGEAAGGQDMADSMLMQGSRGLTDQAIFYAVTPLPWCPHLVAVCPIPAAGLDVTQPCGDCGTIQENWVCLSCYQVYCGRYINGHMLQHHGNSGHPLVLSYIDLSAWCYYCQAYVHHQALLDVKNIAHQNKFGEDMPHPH
Briefly: Inhibition of HDAC6 (unknown origin) using Fluor de lys as substrate by fluorescence based analysis.

A short description of data set [5]: Microsomal stability in human liver microsomes assessed as half life at 0.5 uM prewarmed for 5 mins followed by NADPH addition and measured for 90 mins by LC-MS/MS analysis. The data set is classed as ADME, Microsome. The following applies: time 95 min. An outline of the steps: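 Incubation held 0.8 mg/mL human liver microsomes, MgCl2, potassium phosphate buffer pH 7.4 and 0.5 μM compound. After 5 min prewarming at 37 °C, NADPH started the reaction.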

The target in data set [6] is Histone deacetylase 8 (Homo sapiens) (UniProt Q9BY41). The data set is described as §2.
Data set [7] relates to A549. The experiment in a line: Antiproliferative activity against human A549 cells assessed as inhibition of cell growth incubated for 72 hrs by alamar blue assay. The format is functional, cell-based. The conditions noted are these: A549, 72 h. An outline of the steps: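 Cells grown in IMDM with 20% FBS and penicillin/streptomycin at 37 °C, 5% CO2. Compound added to plated cells for 72 h. Alamar blue (1 mM solution) then added for 5–6 h, and fluorescence read at 530/590 nm. IC50 derived for single-agent treatment.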

Data set [8] has as its system A549. Briefly: Antiproliferative activity against human A549 cells assessed as inhibition of cell growth incubated for 72 hrs in presence of (R)-4-((3,4-dibenzyl-2,5-dioxopiperazin-1-yl)methyl)-N-hydroxybenzamide by alamar blue assay. The format is functional, cell-based. The conditions noted are these: A549, 72 h. The essentials: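 Alamar blue assay in IMDM/20% FBS at 37 °C, 5% CO2. Cells were exposed to the two agents together for 72 h, with 5–6 h Alamar blue and fluorescence at 530/590 nm. IC50 in combination was determined. CI50 = IC50Ac/IC50As + IC50Bc/IC50Bs, comparing combination with single-agent IC50s.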

Data set [9] is described as follows: Inhibition of full length HDAC1/MTA1 (162 to 354 residues) (unknown origin) transfected in HEK293F cells using BOC-Lys-AMC as substrate incubated for 30 mins by fluorescence based analysis. On the set-up: species or system Homo sapiens.

Each structure is given as a SMILES string. Structures can show the parent of a compound that is named as a salt. Active and inactive are the calls of the source. No cut-off for these calls is given here. Square brackets hold non-standard residues; d marks the D form. Peptide text beside a SMILES is read from it. * marks the point of attachment. Asu = N[C@@H](CCCCCC(=O)O)C(=O)O; X1 = CC(=O)[C@H](Cc1cnc[nH]1)N*; NHOH = ON*

Histone deacetylase 1, sequence (Q13547 whole entry): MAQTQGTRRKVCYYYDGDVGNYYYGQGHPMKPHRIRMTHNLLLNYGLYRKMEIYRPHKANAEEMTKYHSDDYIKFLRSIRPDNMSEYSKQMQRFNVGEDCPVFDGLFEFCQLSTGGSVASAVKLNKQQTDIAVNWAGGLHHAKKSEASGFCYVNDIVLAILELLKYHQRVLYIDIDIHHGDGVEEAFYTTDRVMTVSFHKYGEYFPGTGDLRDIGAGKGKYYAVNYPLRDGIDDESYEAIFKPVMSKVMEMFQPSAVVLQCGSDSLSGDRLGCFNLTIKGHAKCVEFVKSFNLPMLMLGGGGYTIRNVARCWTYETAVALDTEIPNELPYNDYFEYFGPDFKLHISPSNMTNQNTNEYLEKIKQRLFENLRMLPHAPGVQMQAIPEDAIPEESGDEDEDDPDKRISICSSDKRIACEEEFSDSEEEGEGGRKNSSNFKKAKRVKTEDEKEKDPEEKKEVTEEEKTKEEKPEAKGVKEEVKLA

As to `O=C1CN(Cc2ccc(C(=O)NO)cc2)C(=O)[C@@H](Cc2ccccc2)N1`, the Ratio IC50 in the data set filed under Homo sapiens [1] was found to be 959; in the data set filed under Homo sapiens [3], 4. The IC50 (commonly the concentration at which inhibition is half-maximal) at 72 hrs in [2] is over 100 µM. Also, the half-inhibitory concentration (IC50) with RPMI-8226 came out at 54.4 µM; with U-266 it was 86.3 µM; against Histone deacetylase 8, 30.9 nM; at Histone deacetylase 1, 8.27 µM; in [4], 8.62 nM.
As for `O=C(CCCCCCNC(=O)c1cnc(N(c2ccccc2)c2ccccc2)nc1)NO` [RICOLINOSTAT], the IC50 in the data set on RPMI-8226 was 9.26 µM; with U-266 it was over 100 µM. Further, the half-life (as a rule, how long it takes for the measured level to halve) at 0.5 µM in [5] was 450 min.
For `O=C(NO)c1ccc(CN2CC(=O)N(Cc3ccc(Cl)cc3)[C@H](Cc3ccccc3)C2=O)cc1`, the Ratio IC50 in the data set listed under Homo sapiens [1] turned out to be 786; in the data set listed under Homo sapiens [3], 11. Further, the IC50 against Histone deacetylase 8 amounted to 130 nM; against Histone deacetylase 1, 9.2 µM; in data set [4] it was 11.7 nM.
Turning to `O=C1CN(Cc2ccc(C(=O)NO)cc2)C(=O)[C@H](Cc2c[nH]c3ccccc23)N1`, the results for the half-inhibitory concentration (IC50) (against Histone deacetylase 8; on Histone deacetylase 1; in [4]) were 112 nM, 6.39 µM and 6.64 nM, respectively.
As for `O=C1CN(Cc2cccc(C(=O)NO)c2)C(=O)[C@H](Cc2ccccc2)N1`, the inhibition result (in data set [6]; at Histone deacetylase 1) was “inactive” in each case. Further, in data set [4], 4190 nM corresponded to half-maximal inhibition (IC50).
`COc1cccc2c1C(=O)c1c(O)c3c(c(O)c1C2=O)C[C@@](O)(C(=O)CO)C[C@@H]3O[C@H]1C[C@H](N)[C@H](O)[C@H](C)O1` [DOXORUBICIN HYDROCHLORIDE]: the values for the IC50 with A549 [7] and with A549 [8] were 255 nM and 152 nM, respectively.
As for `O=C(NO)c1ccc(CN2CC(=O)N(Cc3cccc(Cl)c3)[C@H](Cc3ccccc3)C2=O)cc1`, the Ratio IC50 in the data set filed under Homo sapiens [1] was found to be 838; in the data set listed under Homo sapiens [3], 14. Besides, the IC50 at 72 hrs in [2] is over 100 µM. In addition, the IC50 amounted to 13.4 µM in the data set on RPMI-8226; 23.1 µM in the data set with U-266; 150 nM against Histone deacetylase 8; 8.55 µM on Histone deacetylase 1; 10.5 nM in data set [4].
In [9], `CC(=O)[C@H](Cc1cnc[nH]1)NC(=O)[C@H](CCCN=C(N)N)NC(=O)[C@H](CCCCCC(=O)NO)NC(=O)CNC(=O)CN` (H-GG[Asu](NHOH)R-X1) yielded an IC50 of 336 nM.
Regarding `O=C(NO)c1ccc(CC(=O)N(CCO)c2ccccc2)cc1`, the half-maximal inhibitory concentration (IC50) came to 1990 nM on Histone deacetylase 8 and 1.78 µM at Histone deacetylase 1.
Consider `O=C(NO)c1ccc(CN2CC(=O)N(Cc3ccccc3Cl)[C@H](Cc3ccccc3)C2=O)cc1`, for which the Ratio IC50 in the data set filed under Homo sapiens [1] turned out to be 823; in the data set filed under Homo sapiens [3], 16. Moreover, in data set [2], the IC50 at 72 hrs was over 100 µM. For the same compound, the IC50 with RPMI-8226 turned out to be 12.1 µM; in the data set with U-266, 23.4 µM; against Histone deacetylase 8, 162 nM; on Histone deacetylase 1, 8.31 µM; in data set [4], 10.1 nM. In addition, the half-life at 0.5 µM in [5] is 606 min.
Regarding `O=C1CN(Cc2ccc(C(=O)NO)cc2)C(=O)[C@H](Cc2ccccc2)N1`, the Ratio IC50 in the data set filed under Homo sapiens [1] worked out at 411; in the data set listed under Homo sapiens [3], 0.9. In addition, the half-inhibitory concentration (IC50) against Histone deacetylase 8 came to 15.6 nM; against Histone deacetylase 1, 7.2 µM; in [4] it was 17.5 nM.
With `COc1cccc(CN2C(=O)CN(Cc3ccc(C(=O)NO)cc3)C(=O)[C@H]2Cc2ccccc2)c1`, the Ratio IC50 in the data set filed under Homo sapiens [1] is 591; in the data set listed under Homo sapiens [3] it was 12. Besides, the figures for the IC50 (at Histone deacetylase 8; against Histone deacetylase 1; in data set [4]) were 171 nM, 8.1 µM and 13.7 nM, respectively.
In data set [4], `CN1C(=O)CN(Cc2ccc(C(=O)NO)cc2)C(=O)C1Cc1ccccc1` (racemic) had a concentration for half-maximal inhibition (IC50) of 16.7 nM.

Values taken from ChEMBL document CHEMBL5230083, “Novel 2, 5-diketopiperazine derivatives as potent selective histone deacetylase 6 inhibitors: Rational design, synthesis and antiproliferative activity” (Eur J Med Chem, 2020).
